# The source made the active and inactive calls. No cut-off for these calls is given here.
# Experiments:
# Escherichia coli [1] = assay: Bactericidal activity against Escherichia coli ATCC 10798 incubated for 24 hrs under aerobic condition by MABA; type: functional; conditions: ATCC 10798, 24 h
# Enterococcus faecalis [2] = assay: Bactericidal activity against Enterococcus faecalis ATCC 349 incubated for 24 hrs under aerobic condition by MABA; type: functional; conditions: ATCC 349, 24 h
# Streptococcus pneumoniae [3] = assay: Bactericidal activity against Streptococcus pneumoniae ATCC 6301 incubated for 24 hrs under aerobic condition by MABA; type: functional; conditions: ATCC 6301, 24 h
# [4] = test system: Mycobacterium tuberculosis; assay: Bactericidal activity against replicating Mycobacterium tuberculosis H37Rv incubated for 15 days under aerobic condition by MABA; type: functional; conditions: 360 h
# Method in brief: (§1)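 Mtb H37Rv grown in 7H9/OADC at 37 °C with shaking to OD600 0.5. The 0.5-OD culture is exposed aerobically to serial dilutions for 15 days at 37 °C. Resazurin (0.02% stock) is then added for 4 h at 37 °C with shaking.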
# [5] = test system: Mycobacterium tuberculosis; assay: Antibacterial activity against Mycobacterium tuberculosis; type: functional; conditions: read-out: MIC100; method in brief: as §1
# [6] = test system: Mycobacterium tuberculosis; assay: Bactericidal activity against Mycobacterium tuberculosis H37Rv at 2 times MIC measured every 24 hrs up to 12 days by time kill assay relative to control; type: functional
# Method in brief: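 Mid-log H37Rv (OD 0.5) is diluted to OD 0.25 and exposed at MIC, 2×MIC or 4×MIC. Every 24 h cultures are diluted 10- to 10,000-fold and plated on 7H10/OADC agar. Plates are incubated 15 days at 37 °C before colony counts.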
# Staphylococcus aureus [7] = assay: Bactericidal activity against Staphylococcus aureus BAA 2094 incubated for 24 hrs under aerobic condition by MABA; type: functional; conditions: BAA 2094, 24 h
# Klebsiella pneumoniae [8] = assay: Bactericidal activity against Klebsiella pneumoniae ATCC 12019 incubated for 24 hrs under aerobic condition by MABA; type: functional; conditions: ATCC 12019, 24 h
# Staphylococcus aureus [9] = assay: Bactericidal activity against Staphylococcus aureus BAA 44 incubated for 24 hrs under aerobic condition by MABA; type: functional; conditions: BAA 44, 24 h
# Staphylococcus aureus [10] = assay: Antibacterial activity against Staphylococcus aureus ATCC 25923 incubated for 24 hrs under aerobic condition by MABA; type: functional; conditions: ATCC 25923, 24 h, read-out: MIC100
# Method in brief: (§2)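 Mid-log cultures at OD 0.5 were exposed to serial dilutions under aerobic conditions at 37 °C for 24 h. Resazurin was then added from a 0.08% stock for 1 h. MIC100 was the lowest concentration where the dye stayed blue (pink means growth). Absorbance was also read at 570 and 600 nm.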
# Staphylococcus aureus [11] = assay: Bactericidal activity against Staphylococcus aureus ATCC 25923 incubated for 24 hrs under aerobic condition by MABA; type: functional; conditions: ATCC 25923, 24 h
# [12] = test system: Mycobacterium tuberculosis; assay: Antibacterial activity against replicating Mycobacterium tuberculosis H37Rv incubated for 15 days under aerobic condition by MABA; type: functional; conditions: 360 h, read-out: MIC100; method in brief: as §1
# [13] = Half life in Sprague-Dawley rat liver microsomes at 500 ng/ml preincubated for 5 mins followed by NADPH addition by C-MS/MS analysis; type: ADME, microsome
# Staphylococcus aureus [14] = assay: Antibacterial activity against Staphylococcus aureus incubated for 24 hrs under aerobic condition by MABA; type: functional; conditions: read-out: MIC100
# Method in brief: (§3)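 Resazurin was then added from a 0.08% stock for 1 h. MIC100 was the lowest concentration where the dye stayed blue (pink means growth). Absorbance was also read at 570 and 600 nm.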
# Streptococcus pneumoniae [15] = assay: Antibacterial activity against Streptococcus pneumoniae ATCC 6301 incubated for 24 hrs under aerobic condition by MABA; type: functional; conditions: ATCC 6301, 24 h, read-out: MIC100; method in brief: as §2
# Bacillus subtilis [16] = assay: Bactericidal activity against Bacillus subtilis ATCC 6051 incubated for 24 hrs under aerobic condition by MABA; type: functional; conditions: ATCC 6051, 24 h
# Enterococcus faecalis [17] = assay: Antibacterial activity against Enterococcus faecalis ATCC 349 incubated for 24 hrs under aerobic condition by MABA; type: functional; conditions: ATCC 349, 24 h, read-out: MIC100; method in brief: as §2
# Staphylococcus aureus [18] = assay: Antibacterial activity against Staphylococcus aureus BAA 44 incubated for 24 hrs under aerobic condition by MABA; type: functional; conditions: BAA 44, 24 h, read-out: MIC100; method in brief: as §2
# Acinetobacter baumannii [19] = assay: Bactericidal activity against Acinetobacter baumannii ATCC 19606 incubated for 24 hrs under aerobic condition by MABA; type: functional; conditions: ATCC 19606 = CIP 70.34 = JCM 6841, 24 h
# Staphylococcus aureus [20] = assay: Bactericidal activity against Staphylococcus aureus incubated for 24 hrs under aerobic condition by MABA; type: functional
# Escherichia coli [21] = assay: Inhibition of protein translation/transcription in Escherichia coli S30 cell extract at 0.1 ug/ml using circular DNA with pBESTluc after 60 mins by luciferase reporter gene assay; type: functional
# Method in brief: (§4)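 Coupled transcription/translation used E. coli S30 extract, amino acid mix and premix, with the pBESTluc template carrying firefly luciferase under the tac promoter. Compounds were added in DMSO and reactions were started with DNA. Incubation was 60 min at 37 °C, stopped on ice, and luciferase was read after adding assay substrate.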
# [22] = test system: Mycolicibacterium smegmatis; assay: Bactericidal activity against Mycobacterium smegmatis ATCC 607 incubated for 48 hrs under aerobic condition by MABA; type: functional; conditions: ATCC 607, 48 h
# Escherichia coli [23] = assay: Inhibition of protein translation/transcription in Escherichia coli S30 cell extract at 0.5 ug/ml using circular DNA with pBESTluc after 60 mins by luciferase reporter gene assay; type: functional; method in brief: as §4
# Streptococcus salivarius [24] = assay: Antibacterial activity against Streptococcus salivarius […] incubated for 24 hrs under aerobic condition by MABA; type: functional; conditions: read-out: MIC100; method in brief: as §3
# Streptococcus salivarius [25] = assay: Bactericidal activity against Streptococcus salivarius ATCC 6301 incubated for 24 hrs under aerobic condition by MABA; type: functional; conditions: ATCC 6301, 24 h
# Staphylococcus aureus [26] = assay: Antibacterial activity against Staphylococcus aureus BAA 1683 incubated for 24 hrs under aerobic condition by MABA; type: functional; conditions: BAA 1683, 24 h, read-out: MIC100; method in brief: as §2
# Enterococcus faecalis [27] = assay: Antibacterial activity against Enterococcus faecalis ATCC 19433 incubated for 24 hrs under aerobic condition by MABA; type: functional; conditions: ATCC 19433, 24 h, read-out: MIC100; method in brief: as §2
# Escherichia coli [28] = assay: Antibacterial activity against Escherichia coli ATCC 10798 incubated for 24 hrs under aerobic condition by MABA; type: functional; conditions: ATCC 10798, 24 h, read-out: MIC100; method in brief: as §2
# Enterococcus faecalis [29] = assay: Bactericidal activity against Enterococcus faecalis ATCC 19433 incubated for 24 hrs under aerobic condition by MABA; type: functional; conditions: ATCC 19433, 24 h
# Staphylococcus aureus [30] = assay: Antibacterial activity against Staphylococcus aureus BAA 2094 incubated for 24 hrs under aerobic condition by MABA; type: functional; conditions: BAA 2094, 24 h, read-out: MIC100; method in brief: as §3
# Clostridioides difficile = assay: Bactericidal activity against Clostridium difficile ATCC 700057 incubated for 24 hrs […] by MABA; type: functional; conditions: ATCC 700057, 24 h
# Vero = assay: Cytotoxicity against African green monkey Vero cells assessed as reduction in cell viability after 72 hrs by MTT assay; type: cell-based; conditions: Chlorocebus sabaeus
# Method in brief: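 Vero cells were grown in complete EMEM with 10% FBS and exposed for 72 h to 0.78–200 µg/mL. The medium was then swapped for phenol-red-free EMEM and MTT was added. Formazan absorbance was read at 570 nm to give IC50.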
# Bacillus subtilis [31] = assay: Antibacterial activity against Bacillus subtilis ATCC 6051 incubated for 24 hrs under aerobic condition by MABA; type: functional; conditions: ATCC 6051, 24 h, read-out: MIC100; method in brief: as §2
# Erythrocyte = assay: Hemolytic activity in sheep erythrocytes after 2 hrs; type: ADME, cell-based; conditions: Ovis aries
# Method in brief: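 Washed heparinized sheep erythrocytes at 3% in buffer pH 7.4 were treated with 2–200 µg/mL for 2 h at 37 °C with gentle shaking. Triton X-100 (0.01–1%) was the positive control and PEG:H2O diluent the negative control. Released hemoglobin was read at OD540 and % hemolysis calculated against both controls.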
# Acinetobacter baumannii [32] = assay: Antibacterial activity against Acinetobacter baumannii ATCC 19606 incubated for 24 hrs under aerobic condition by MABA; type: functional; conditions: ATCC 19606 = CIP 70.34 = JCM 6841, 24 h, read-out: MIC100; method in brief: as §2
# Staphylococcus aureus [33] = assay: Bactericidal activity against Staphylococcus aureus BAA 1683 incubated for 24 hrs under aerobic condition by MABA; type: functional; conditions: BAA 1683, 24 h
# [34] = test system: Mycolicibacterium smegmatis; assay: Antibacterial activity against Mycobacterium smegmatis ATCC 607 incubated for 48 hrs under aerobic condition by MABA; type: functional; conditions: ATCC 607, 48 h, read-out: MIC100
# Method in brief: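 Mid-log culture at OD 0.5 was incubated with serial dilutions aerobically at 37 °C for 48 h. Resazurin was then added from a 0.08% stock for 1 h. MIC100 was the lowest concentration that stayed blue; absorbance was also read at 570/600 nm.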
# Klebsiella pneumoniae [35] = assay: Antibacterial activity against Klebsiella pneumoniae ATCC 12019 incubated for 24 hrs under aerobic condition by MABA; type: functional; conditions: ATCC 12019, 24 h, read-out: MIC100; method in brief: as §2
# [36] = Selectivity index, ratio of IC50 for African green monkey Vero cells to MIC100 for replicating Mycobacterium tuberculosis H37Rv by MABA; type: toxicity; conditions: read-out: Selectivity Index
# Method in brief: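 Vero cells are cultured in EMEM with 10% FBS and exposed for 72 h to 0.78–200 µg/mL. Medium is switched to phenol-red-free EMEM, MTT is added, and formazan is read at 570 nm to give IC50. The selectivity index is Vero IC50 divided by the MABA MIC.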
structure (smiles),measurement,setting,value
CC[C@]1(C)C[C@@H](OC(=O)CSC(C)(C)CNC(=O)[C@H](N)CC(C)C)[C@]2(C)[C@H](C)CC[C@]3(CCC(=O)[C@H]32)[C@@H](C)[C@@H]1O,MBC,Escherichia coli [1],> 25 µg/mL
same,MBC,Enterococcus faecalis [2],> 25 µg/mL
same,MBC,Streptococcus pneumoniae [3],> 25 µg/mL
same,MBC,[4],0.77 µg/mL
same,MIC,[5],< 6.25 µg/mL
same,Activity,[6],100%
same,MBC,Staphylococcus aureus [7],> 25 µg/mL
same,MBC,Klebsiella pneumoniae [8],> 25 µg/mL
same,MBC,Staphylococcus aureus [9],> 25 µg/mL
same,MIC,Staphylococcus aureus [10],> 25 µg/mL
same,MBC,Staphylococcus aureus [11],> 25 µg/mL
same,MIC,[12],0.78 µg/mL
same,t1/2,[13],< 5 min
same,MIC,Staphylococcus aureus [14],0.4 µg/mL
same,MIC,Streptococcus pneumoniae [15],25 µg/mL
same,MBC,Bacillus subtilis [16],25 µg/mL
same,MIC,Enterococcus faecalis [17],> 25 µg/mL
same,MIC,Staphylococcus aureus [18],> 25 µg/mL
same,MBC,Acinetobacter baumannii [19],12.5 µg/mL
same,MBC,Staphylococcus aureus [20],0.8 µg/mL
same,inhibition,Escherichia coli [21],Active
same,MBC,[22],25 µg/mL
same,inhibition,Escherichia coli [23],Active
same,MIC,Streptococcus salivarius [24],0.4 µg/mL
same,MBC,Streptococcus salivarius [25],> 25 µg/mL
same,MIC,Staphylococcus aureus [26],> 25 µg/mL
same,MIC,Enterococcus faecalis [27],12.5 µg/mL
same,MIC,Escherichia coli [28],12.5 µg/mL
same,MBC,Enterococcus faecalis [29],25 µg/mL
same,MIC,Staphylococcus aureus [30],> 25 µg/mL
same,MBC,Clostridioides difficile,1.56 µg/mL
same,IC50,Vero,25 µg/mL
same,MIC,Bacillus subtilis [31],12.5 µg/mL
same,IC50,Erythrocyte,> 200 µM
same,MIC,Acinetobacter baumannii [32],9.38 µg/mL
same,MBC,Staphylococcus aureus [33],> 25 µg/mL
same,MIC,[34],6.25 µg/mL
same,MIC,Klebsiella pneumoniae [35],25 µg/mL
same,selectivity ratio,[36],32
